Measured values: ChEMBL document CHEMBL4043092, “Neuroprotective and Antineuroinflammatory Effects of Hydroxyl-Functionalized Stilbenes and 2-Arylbenzo[b]furans” (J Med Chem, 2017)
pEC50: −log10 of the molar value.

Legend:
Cortical neurone [1] = test: Neuroprotective activity against fibril amyloid beta (25 to 35)-induced cell death in Sprague-Dawley rat 5 day old neonatal primary cortical neurons assessed as cell death at maximum non toxic concentration pretreated for 2 hrs followed by 10 uM fibril amyloid beta (25 to 35) addition measured after 48 hrs by MTT assay (reference value: 39.20 +/- 0.88%); format: functional
In short: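 Rat cortical neurons from pups, papain-dissociated, cytosine arabinoside (5 μM, 1 day) to remove non-neuronal cells, used at DIV5. Vehicle 0.1% DMSO or compound pretreatment before fAβ25–35 (aged 1 week at 37 °C). Viability by MTT reduction: 0.5 mg/mL for 1 h, formazan dissolved in DMSO, OD600. Mean ± SD of three independent experiments.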

[2] = Anti-inflammatory activity in Sprague-Dawley rat primary mixed glial cells assessed as inhibition of LPS-induced NO production at 50 uM pretreated for 2 hrs followed by LPS addition measured after 48 hrs by Griess assay (reference value: 100%); format: functional, Primary glial cell; set-up: scale not given: the % may be the effect or the level left
Cortical neurone [3] = test: Neuroprotective activity against fibril amyloid beta (25 to 35)-induced cell death in Sprague-Dawley rat 5 days old neonatal primary cortical neurons assessed as increase in cell viability pretreated for 2 hrs followed by 10 uM fibril amyloid beta (25 to 35) addition measured after 48 hrs by MTT assay; format: functional, cell-based
In short: (§1)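 Cortical neurons pretreated 2 h with vehicle (0.1% DMSO) or compound at maximum nontoxic concentration. Then exposed at DIV5 to fibrillar Aβ25–35 (10 μM, 48 h) or at DIV10 to glutamate (30 μM, 24 h). MTT 0.5 mg/mL for 1 h, formazan dissolved in DMSO, OD read at 600 nm. Mean ± SD of three independent experiments.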

Cortical neurone [4] = test: Neuroprotective activity against glutamate-induced cell death in Sprague-Dawley rat 10 days old neonatal primary cortical neurons assessed as cell death at maximum non toxic concentration pretreated for 2 hrs followed by 30 uM glutamate addition measured after 24 hrs by MTT assay (reference value: 41.22 +/- 3.40%); format: functional
[5] = Antioxidant activity assessed as ABTS radical cation scavenging activity by measuring trolox equivalents by spectrophotometric analysis; format: functional
[6] = Anti-inflammatory activity in Sprague-Dawley rat primary mixed glial cells assessed as inhibition of LPS-induced NO production pretreated for 2 hrs followed by LPS addition measured after 48 hrs by Griess assay; format: functional, cell-based; conditions: Glial cell
In short: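 Mixed cortical glia kept 3 days in DMEM/F12 with 10% FBS, medium changed, 4 more days, then 9 days in Neurobasal/B27 (16 days total). Cultures activated 2 days after medium refresh with 100 ng/mL LPS for 48 h, with compound at maximum nontoxic concentration. Medium nitrite read by Griess reagent at 540 nm against NaNO2 standard. Mean ± SD, three independent experiments.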

Cortical neurone [7] = test: Neuroprotective activity against glutamate-induced cell death in Sprague-Dawley rat 10 days old neonatal primary cortical neurons assessed as increase in cell viability pretreated for 2 hrs followed by 30 uM glutamate addition measured after 24 hrs by MTT assay; format: functional, cell-based; in short: as §1

SMILES	Activity (Cortical neurone [1])	Activity [2]	pEC50 (Cortical neurone [3])	Activity (Cortical neurone [4])	Activity [5]	pEC50 [6]	pEC50 (Cortical neurone [7])
O=C(O)/C=C/c1ccc(O)c2c1C=Cc1cc(O)c(O)cc1O2 [TOURNEFOLIC ACID B]	24.66%	98.77%	4.45	42.43%	1.27 mMequiv		
COc1cc(Br)c(/C=C/c2cccc(OC)c2O)cc1OC	39.67%	102.71%		42.89%			
CCOC(=O)/C=C/c1cccc(/C=C/c2cc(O)c(O)c(O)c2)c1	41.19%	26.02%	< 4.30	42.05%		4.31	< 4.30
CCOC(=O)/C=C/c1cc(OC)c(OC)cc1/C=C/c1cc(OC)c(OC)c(OC)c1	41.59%	123.48%		39.47%			
COc1cc(Br)cc(/C=C/c2ccc3c(c2)OCO3)c1O	45.74%	48.79%	< 5.00	45.69%		4.07	< 4.70
COc1ccc(/C=C/c2cc(Br)cc(OC)c2O)cc1OC	41.5%	88.34%		42.09%			
COc1ccc(Br)c2cc(-c3ccc4c(c3)OCO4)oc12	43.98%	202.71%		46.84%			
COc1ccc(/C=C/c2cc(C=O)cc(OC)c2O)cc1OC	48.16%	27.99%	< 4.30	37.02%		4.37	< 4.30
Oc1ccc(-c2cc3cc(Br)cc(O)c3o2)cc1	30.1%	101.84%		33.02%			
CCOC(=O)/C=C/c1c(/C=C/c2ccc(OC)cc2)cc(OC)c(OC)c1OC	36.93%	59.11%		41.07%			
CCOC(=O)/C=C/c1cc2c(cc1/C=C/c1cc(OC)c(OC)c(OC)c1)OCO2	41.76%	127.76%		43.95%			
CCOC(=O)/C=C/c1cc(O)c(O)cc1-c1cc2cccc(O)c2o1	31.58%	38.13%	< 4.30	43.5%	0.2 mMequiv	4.08	< 4.30
CCOC(=O)/C=C/c1ccc(OC)c(O)c1/C=C/c1cc(OC)c(OC)c(OC)c1	42.53%	114.19%		43.06%			
COc1cc(/C=C/c2ccccc2O)c(Br)c(OC)c1OC	37.67%	105.48%		47.1%			
CCOC(=O)/C=C/c1cccc(/C=C/c2cc(OC)c(OC)c(OC)c2)c1	35.98%	75.6%		43.29%			
CCOC(=O)/C=C/c1ccc(OC)c(O)c1/C=C/c1ccc2c(c1)OCO2	38.17%	70.98%	< 4.30	49.21%		4.17	< 4.30

SMILES	Activity (Cortical neurone [1])	Activity [2]	pEC50 (Cortical neurone [3])	Activity (Cortical neurone [4])	Activity [5]	pEC50 [6]	pEC50 (Cortical neurone [7])
CCOC(=O)/C=C/c1ccc(/C=C/c2cc(OC)c(OC)c(OC)c2)cc1	44.43%	91.44%		44.56%			
Oc1cc(-c2cc3cc(Br)cc(O)c3o2)cc(O)c1O	45.8%	106.67%		43.67%			
COc1cccc(/C=C/c2ccc3c(c2)OCO3)c1OC	38.18%	95.92%		44.02%			
CCOC(=O)/C=C/c1ccc(OC)c(O)c1/C=C/c1ccc(OC)c(OC)c1	38.07%	106.26%		44.3%			
COc1cccc(/C=C/c2ccc3c(c2)OCO3)c1O	46.98%	101%		38.42%			
CCOC(=O)/C=C/c1cc2c(cc1/C=C/c1ccc(OC)cc1)OCO2	41.62%	74.88%		37.28%			
CCOC(=O)/C=C/c1cc(/C=C/c2ccc3c(c2)OCO3)c(O)c(OC)c1	39.08%	139.87%		41.26%			
COC(=O)/C=C/c1ccc(O)c2c1C=Cc1cc(O)c(O)cc1O2	40.12%	99.63%		20.38%	1.48 mMequiv		< 4.30
COc1cc(/C=C/c2ccc3c(c2)OCO3)cc(OC)c1OC	45.46%	83.73%		36.43%			
COc1cc(Br)c(/C=C/c2cc(Br)cc(OC)c2O)cc1OC	38.78%	94.57%		41.17%			
COc1ccc(/C=C/c2ccc3c(c2)OCO3)cc1O	43.51%	81.35%		30.94%			
Oc1cc(-c2cc3ccccc3o2)c(Br)c(O)c1O	42.34%	24.92%	< 4.70	41.89%	0.97 mMequiv	4.41	< 4.70
CCOC(=O)/C=C/c1cc(OC)c(OC)cc1/C=C/c1cccc(OC)c1O	41.24%	89.35%		42.73%			
CCOC(=O)/C=C/c1cc(OC)c(OC)cc1/C=C/c1ccccc1O	36.56%	73.27%		43.3%			
CCOC(=O)/C=C/c1cc2c(cc1/C=C/c1cccc(OC)c1O)OCO2	41.57%	75.33%		41.64%			
